≈ marks a conversion by molar mass, not a printed value. Calls of active or inactive are those of the source. The rule behind the calls is not given here.
How the values were obtained:
[1] = system: Staphylococcus epidermidis; assay: Antibacterial activity against Staphylococcus epidermidis ATCC 12228 at 400 ug/disc after 18 hrs by disc diffusion assay; type: functional; settings: ATCC 12228, 18 h, read-out: IZ
Outline: (§1)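 Disc diffusion on Mueller–Hinton II agar per CLSI guidelines. Compound in ethanol applied to 9 mm filter paper discs at 400 µg per disc, then dried and placed on the agar surface. Growth inhibition zone diameter read after 18 h at 35 °C.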

[2] = system: Staphylococcus epidermidis; assay: Antibacterial activity against Staphylococcus epidermidis ATCC 12228 after 18 hrs by serial agar dilution method; type: functional; settings: ATCC 12228, 18 h
Outline: (§2)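 MIC by twofold serial agar dilution in Mueller–Hinton II agar per CLSI, run only for compounds that gave an inhibition zone in disc assay. Compounds dissolved in DMSO, tested at 3.125–400 µg/ml in agar. Final inoculum 10^4 CFU/ml. […] DMSO control included.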

Bacillus subtilis [3] = assay: Antibacterial activity against Bacillus subtilis ATCC 6633 at 400 ug/disc after 18 hrs by disc diffusion assay; type: functional; settings: ATCC 6633, 18 h, read-out: IZ; outline: as §1
Bacillus subtilis [4] = assay: Antibacterial activity against Bacillus subtilis ATCC 6633 after 18 hrs by serial agar dilution method; type: functional; settings: ATCC 6633, 18 h; outline: as §2
Bacillus cereus [5] = assay: Antibacterial activity against Bacillus cereus ATCC 11778 at 400 ug/disc after 18 hrs by disc diffusion assay; type: functional; settings: ATCC 11778, 18 h, read-out: IZ; outline: as §1
Bacillus cereus [6] = assay: Antibacterial activity against Bacillus cereus ATCC 11778 after 18 hrs by serial agar dilution method; type: functional; settings: ATCC 11778, 18 h; outline: as §2
Enterococcus hirae [7] = assay: Antibacterial activity against Enterococcus hirae ATCC 10541 at 400 ug/disc after 18 hrs by disc diffusion assay; type: functional; outline: as §1
Enterococcus hirae [8] = assay: Antibacterial activity against Enterococcus hirae ATCC 10541 after 18 hrs by serial agar dilution method; type: functional; settings: ATCC 10541, 18 h
Outline: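 Twofold serial agar dilution MIC in Mueller–Hinton II agar (CLSI), run only for compounds that gave an inhibition zone in disc assay. DMSO solutions tested at 3.125–400 µg/ml in agar. Final inoculum 10^5 CFU/ml. Read after 18 h at 35 °C. DMSO control included.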

Micrococcus luteus [9] = assay: Antibacterial activity against Micrococcus luteus ATCC 9341 at 400 ug/disc after 18 hrs by disc diffusion assay; type: functional; settings: ATCC 9341, 18 h, read-out: IZ; outline: as §1
Micrococcus luteus [10] = assay: Antibacterial activity against Micrococcus luteus ATCC 9341 after 18 hrs by serial agar dilution method; type: functional; settings: ATCC 9341, 18 h; outline: as §2
Micrococcus luteus [11] = assay: Antibacterial activity against Micrococcus luteus ATCC 10240 at 400 ug/disc after 18 hrs by disc diffusion assay; type: functional; settings: ATCC 10240, 18 h, read-out: IZ; outline: as §1
Micrococcus luteus [12] = assay: Antibacterial activity against Micrococcus luteus ATCC 10240 after 18 hrs by serial agar dilution method; type: functional; settings: ATCC 10240, 18 h; outline: as §2
Escherichia coli [13] = assay: Antibacterial activity against Escherichia coli ATCC 10538 at 400 ug/disc after 18 hrs by disc diffusion assay; type: functional, organism-based; outline: as §1
Escherichia coli [14] = assay: Antibacterial activity against Escherichia coli ATCC 25922 at 400 ug/disc after 18 hrs by disc diffusion assay; type: functional, organism-based; outline: as §1
Proteus vulgaris = assay: Antibacterial activity against Proteus vulgaris NCTC 4635 at 400 ug/disc after 18 hrs by disc diffusion assay; type: functional, organism-based; outline: as §1
Pseudomonas aeruginosa [15] = assay: Antibacterial activity against Pseudomonas aeruginosa ATCC 15442 at 400 ug/disc after 18 hrs by disc diffusion assay; type: functional, organism-based; outline: as §1
Pseudomonas aeruginosa [16] = assay: Antibacterial activity against Pseudomonas aeruginosa NCTC 6749 at 400 ug/disc after 18 hrs by disc diffusion assay; type: functional, organism-based; outline: as §1
Pseudomonas aeruginosa [17] = assay: Antibacterial activity against Pseudomonas aeruginosa ATCC 27853 at 400 ug/disc after 18 hrs by disc diffusion assay; type: functional, organism-based; outline: as §1
[18] = system: Bordetella bronchiseptica; assay: Antibacterial activity against Bordetella bronchiseptica ATCC 4617 at 400 ug/disc after 18 hrs by disc diffusion assay; type: functional, organism-based; outline: as §1
Candida albicans [19] = assay: Antifungal activity against Candida albicans ATCC 10231 at 400 ug/disc after 24 hrs by disc diffusion assay; type: functional
Outline: (§3)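 Disc diffusion on RPMI agar with 2% glucose per CLSI guidelines. Discs 9 mm filter paper, loaded from ethanol solution with 400 µg compound, dried before placing on the agar. Inhibition zone diameter read after incubation at 35 °C. Fluconazole control at 25 µg per disc.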

Candida albicans [20] = assay: Antifungal activity against Candida albicans ATCC 10231 after 24 hrs by serial agar dilution method; type: functional; settings: ATCC 10231, 24 h
Outline: (§4)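 Yeast MIC by twofold serial agar dilution on RPMI agar with 2% glucose (CLSI), run only for compounds that gave an inhibition zone in disc assay. Compounds in DMSO, 3.125–400 µg/ml in agar. Final inoculum 10^4 CFU/ml. […] Fluconazole and DMSO controls included.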

Candida albicans [21] = assay: Antifungal activity against Candida albicans ATCC 90028 at 400 ug/disc after 24 hrs by disc diffusion assay; type: functional; outline: as §3
Candida albicans [22] = assay: Antifungal activity against Candida albicans ATCC 90028 after 24 hrs by serial agar dilution method; type: functional; settings: ATCC 90028, 24 h; outline: as §4
Escherichia coli [23] = assay: Antibacterial activity against Escherichia coli NCTC 8196 at 400 ug/disc after 18 hrs by disc diffusion assay; type: functional, organism-based; outline: as §1
Staphylococcus aureus [24] = assay: Antibacterial activity against Staphylococcus aureus NCTC 4163 at 400 ug/disc after 18 hrs by disc diffusion assay; type: functional; settings: NCTC 4163, 18 h, read-out: IZ; outline: as §1
Staphylococcus aureus [25] = assay: Antibacterial activity against Staphylococcus aureus NCTC 4163 after 18 hrs by serial agar dilution method; type: functional; settings: NCTC 4163, 18 h; outline: as §2
Staphylococcus aureus [26] = assay: Antibacterial activity against Staphylococcus aureus ATCC 25923 at 400 ug/disc after 18 hrs by disc diffusion assay; type: functional; settings: ATCC 25923, 18 h, read-out: IZ; outline: as §1
Staphylococcus aureus [27] = assay: Antibacterial activity against Staphylococcus aureus ATCC 25923 after 18 hrs by serial agar dilution method; type: functional; settings: ATCC 25923, 18 h; outline: as §2
Staphylococcus aureus [28] = assay: Antibacterial activity against Staphylococcus aureus ATCC 6538 at 400 ug/disc after 18 hrs by disc diffusion assay; type: functional; settings: ATCC 6538, 18 h, read-out: IZ; outline: as §1
Staphylococcus aureus [29] = assay: Antibacterial activity against Staphylococcus aureus ATCC 6538 after 18 hrs by serial agar dilution method; type: functional; settings: ATCC 6538, 18 h; outline: as §2
Staphylococcus aureus [30] = assay: Antibacterial activity against Staphylococcus aureus ATCC 29213 at 400 ug/disc after 18 hrs by disc diffusion assay; type: functional; settings: ATCC 29213, 18 h, read-out: IZ; outline: as §1
Staphylococcus aureus [31] = assay: Antibacterial activity against Staphylococcus aureus ATCC 29213 after 18 hrs by serial agar dilution method; type: functional; settings: ATCC 29213, 18 h; outline: as §2
Candida parapsilosis [32] = assay: Antifungal activity against Candida parapsilosis ATCC 22019 at 400 ug/disc after 24 hrs by disc diffusion assay; type: functional; outline: as §3
Candida parapsilosis [33] = assay: Antifungal activity against Candida parapsilosis ATCC 22019 after 24 hrs by serial agar dilution method; type: functional; settings: Lodderomyces parapsilosis, ATCC 22019, 24 h
Outline: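 Twofold serial agar dilution per CLSI on RPMI agar with 2% glucose. Agents were dissolved in DMSO and tested at 3.125–400 µg/ml in the solid medium, with a DMSO control. Final inoculum was 10^4 CFU/mL.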

Row | MIC [2] | MIC (Bacillus subtilis [4]) | MIC (Bacillus cereus [6]) | MIC (Enterococcus hirae [8]) | MIC (Micrococcus luteus [10]) | MIC (Micrococcus luteus [12]) | Structure (SMILES) | zone of inhibition at 400 µg/disc [1] | zone of inhibition at 400 µg/disc (Bacillus subtilis [3]) | zone of inhibition at 400 µg/disc (Bacillus cereus [5]) | zone of inhibition at 400 µg/disc (Micrococcus luteus [9]) | zone of inhibition at 400 µg/disc (Micrococcus luteus [11]) | Activity (Escherichia coli [13]) | Activity (Escherichia coli [14]) | Activity (Proteus vulgaris) | Activity (Pseudomonas aeruginosa [15]) | Activity (Pseudomonas aeruginosa [16]) | Activity (Pseudomonas aeruginosa [17]) | Activity [18] | Activity (Escherichia coli [23]) | zone of inhibition at 400 µg/disc (Staphylococcus aureus [24]) | further results
1 | 12.5 µg/mL (≈ 15.9 µM) | 6.25 µg/mL (≈ 7.97 µM) | 6.25 µg/mL (≈ 7.97 µM) | 50 µg/mL (≈ 63.8 µM) | 25 µg/mL (≈ 31.9 µM) | 12.5 µg/mL (≈ 15.9 µM) | CC[C@@]1([C@@H]2O[C@@H]([C@H]3O[C@@](O)(CO)[C@H](C)C[C@@H]3C)C[C@@H]2C)CC[C@H]([C@]2(C)CC[C@]3(C[C@H](O)[C@@H](C)[C@@H]([C@@H](C)[C@@H](OC)[C@H](C)C(=O)OCCN4CCOCC4)O3)O2)O1 | 24 mm | 27 mm | 25 mm | 22 mm | 18 mm | inactive | inactive | inactive | inactive | inactive | inactive | inactive | inactive | 23 mm | zone of inhibition at 400 µg/disc (Enterococcus hirae [7]; ATCC 10541, 18 h, read-out: IZ): 13 mm; zone of inhibition at 400 µg/disc (Candida albicans [19]; ATCC 10231, 24 h, read-out: IZ): 18 mm; MIC (Candida albicans [20]): 200 µg/mL (≈ 255 µM); zone of inhibition at 400 µg/disc (Candida albicans [21]; ATCC 90028, 24 h, read-out: IZ): 17 mm; MIC (Candida albicans [22]): 200 µg/mL (≈ 255 µM); MIC (Staphylococcus aureus [25]): 12.5 µg/mL (≈ 15.9 µM); zone of inhibition at 400 µg/disc (Staphylococcus aureus [26]): 20 mm; MIC (Staphylococcus aureus [27]): 6.25 µg/mL (≈ 7.97 µM); zone of inhibition at 400 µg/disc (Staphylococcus aureus [28]): 23 mm; MIC (Staphylococcus aureus [29]): 12.5 µg/mL (≈ 15.9 µM); zone of inhibition at 400 µg/disc (Staphylococcus aureus [30]): 25 mm; MIC (Staphylococcus aureus [31]): 6.25 µg/mL (≈ 7.97 µM); zone of inhibition at 400 µg/disc (Candida parapsilosis [32]; Lodderomyces parapsilosis, ATCC 22019, 24 h, read-out: IZ): 14 mm; MIC (Candida parapsilosis [33]): 400 µg/mL (≈ 510 µM)
2 | 100 µg/mL (≈ 122 µM) | 25 µg/mL (≈ 30.6 µM) | 50 µg/mL (≈ 61.2 µM) | > 400 µg/mL | 200 µg/mL (≈ 245 µM) | 50 µg/mL (≈ 61.2 µM) | CC[C@@]1([C@@H]2O[C@@H]([C@H]3O[C@@](O)(CO)[C@H](C)C[C@@H]3C)C[C@@H]2C)CC[C@H]([C@]2(C)CC[C@]3(C[C@H](O)[C@@H](C)[C@@H]([C@@H](C)[C@@H](OC)[C@H](C)C(=O)OCCOCCOCCOC)O3)O2)O1 | 13 mm | 20 mm | 19 mm | 11 mm | 13 mm | inactive | inactive | inactive | inactive | inactive | inactive | inactive | inactive | 19 mm | Activity (Enterococcus hirae [7]): inactive; Activity (Candida albicans [19]): inactive; Activity (Candida albicans [21]): inactive; MIC (Staphylococcus aureus [25]): 100 µg/mL (≈ 122 µM); zone of inhibition at 400 µg/disc (Staphylococcus aureus [26]): 19 mm; MIC (Staphylococcus aureus [27]): 50 µg/mL (≈ 61.2 µM); zone of inhibition at 400 µg/disc (Staphylococcus aureus [28]): 17 mm; MIC (Staphylococcus aureus [29]): 100 µg/mL (≈ 122 µM); zone of inhibition at 400 µg/disc (Staphylococcus aureus [30]): 17 mm; MIC (Staphylococcus aureus [31]): 50 µg/mL (≈ 61.2 µM); Activity (Candida parapsilosis [32]): inactive

From ChEMBL document CHEMBL1144800, “Synthesis and antimicrobial properties of monensin A esters” (2008)
